Activity calls are given as the source filed them. No cut-off for these calls is given here.
Experiments:
Adenosine receptor A2b = biological target: T1, Adenosine receptor A2b (Homo sapiens, UniProt P29275); experiment: Displacement of [3H]MRS-1754 from human adenosine A2B receptor expressed in HEK293 cell membranes after 90 mins
T1 sequence (P29275 whole entry): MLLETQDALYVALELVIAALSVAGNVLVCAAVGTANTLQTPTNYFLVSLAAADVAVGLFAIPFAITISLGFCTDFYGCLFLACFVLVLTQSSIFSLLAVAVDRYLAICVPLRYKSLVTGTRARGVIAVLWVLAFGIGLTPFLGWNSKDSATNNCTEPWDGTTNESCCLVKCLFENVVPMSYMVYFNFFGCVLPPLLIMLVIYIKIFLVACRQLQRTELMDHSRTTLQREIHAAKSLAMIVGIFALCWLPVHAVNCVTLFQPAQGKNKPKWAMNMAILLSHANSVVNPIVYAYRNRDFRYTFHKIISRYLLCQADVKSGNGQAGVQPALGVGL
How it was run: (§1)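 Membranes from HEK-293 cells stably transfected with human receptor, pre-treated with adenosine deaminase. Radioligands: 1 nM [3H]DPCPX (A1), 1 nM [3H]ZM241385 (A2A), 1.6 nM [3H]MRS-1754 (A2B), 2 nM [3H]HEMADO (A3). Buffers: Tris pH 7.4 (A1, A2A, A3) or pH 6.5 (A2B), with ADA. Incubated 90 min at room temperature, then filtered. Nonspecific binding defined with 100 µM NECA. Ki from 8 concentrations run in triplicate.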

Adenosine receptor A2a = Adenosine receptor A2a (Homo sapiens, UniProt P29274); experiment: Displacement of [3H]ZM241385 from human adenosine A2A receptor expressed in HEK293 cell membranes at 1 uM after 90 mins relative to control; how it was run: as §1
Adenosine receptor A3 = biological target: T2, Adenosine receptor A3 (Homo sapiens, UniProt P0DMS8); experiment: Displacement of [3H]HEMADO from human adenosine A3 receptor expressed in HEK293 cell membranes after 90 mins; how it was run: as §1
T2 sequence (P0DMS8 whole entry): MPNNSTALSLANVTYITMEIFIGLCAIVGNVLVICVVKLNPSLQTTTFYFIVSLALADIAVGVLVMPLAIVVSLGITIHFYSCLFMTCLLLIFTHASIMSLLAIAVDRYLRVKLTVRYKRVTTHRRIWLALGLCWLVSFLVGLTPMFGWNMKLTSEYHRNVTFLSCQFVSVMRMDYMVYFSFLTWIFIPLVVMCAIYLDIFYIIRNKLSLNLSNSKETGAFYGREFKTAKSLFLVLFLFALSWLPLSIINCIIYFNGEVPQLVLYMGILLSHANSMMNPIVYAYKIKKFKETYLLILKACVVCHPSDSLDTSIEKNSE

Liver = experiment: Metabolic stability in rat liver microsomes assessed as metabolic rate measured after 30 mins in presence of NADPH; format: ADME, microsome; conditions: 0.5 h
hERG (KCNH2) [1] = biological target: T3, hERG (KCNH2) (Homo sapiens, UniProt Q12809); experiment: Inhibition of human ERG at 5 uM relative to control
hERG (KCNH2) [2] = biological target: T3, hERG (KCNH2); experiment: Inhibition of human ERG at 25 uM relative to control
CYP2C19 = CYP2C19 (Homo sapiens, UniProt P33261); experiment: Inhibition of CYP2C19 (unknown origin) at 5 uM relative to control; format: ADME
[3] = Protein binding in mouse plasma at 5 uM; format: ADME, cell-free; conditions: read-out: PPB (converted)
[4] = Cmax in Wistar rat at 5 mg/kg, po via gavage by LC-Ms/MS analysis; format: ADME, organism-based; parameters: dose 5 mg/kg, route oral; conditions: in vivo
How it was run: (§2)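 Male Wistar rats (230 ± 15 g), fasted overnight with water available. IV dose of 3 mg/kg given by tail vein as a solution (0.6 mg/mL, 5 mL/kg). PO dose of 5 mg/kg given by gavage as a suspension. Blood was collected into K2EDTA at 0.008 (IV only) to 24 h and plasma was spun off. Samples were precipitated with acetonitrile and run on LC/MS/MS. Parameters came from non-compartmental analysis of individual animals, mean of n = 4.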

[5] = Tmax in Wistar rat at 5 mg/kg, po via gavage by LC-Ms/MS analysis; format: ADME, organism-based; conditions: in vivo
How it was run: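 Male Wistar rats (230 ± 15 g), fasted overnight with water available. IV dosing at 3 mg/kg by tail vein as solution (0.6 mg/mL, 5 mL/kg). PO dosing at 5 mg/kg by oral gavage. Serial blood sampling into K2EDTA from 0.008 (IV only) to 24 h. Plasma precipitated with acetonitrile containing internal standard and analysed by LC/MS/MS. Non-compartmental parameters calculated per animal; values are means of n = 4.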

[6] = AUC(0 to t) in Wistar rat at 5 mg/kg, po via gavage by LC-Ms/MS analysis; format: ADME, organism-based; conditions: in vivo; how it was run: as §2
[7] = Plasma concentration in Wistar rat at 5 mg/kg, po via gavage measured at 1 hr post dose by LC-Ms/MS analysis; format: ADME, organism-based
How it was run: (§3)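 Male Wistar rats, fasted overnight and for 2 h after dosing, given an oral solution at 5 mg/kg (0.5 mg/mL). Vehicle: NMP 10% with Labrasol 30% or PEG-400 20%, in citrate buffer […]. Blood and brain were taken at discrete time points, n = 2 per time point. Brain was homogenized 1:2 in PBS. Samples were precipitated with acetonitrile and run on LC-MS/MS; LLOQ 10 ng/mL.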

[8] = Plasma concentration in Wistar rat at 5 mg/kg, po via gavage measured at 2 hrs post dose by LC-Ms/MS analysis; format: ADME, organism-based; how it was run: as §3
[9] = Plasma concentration in Wistar rat at 5 mg/kg, po via gavage measured at 4 hrs post dose by LC-Ms/MS analysis; format: ADME, organism-based; how it was run: as §3
[10] = Drug uptake in Wistar rat brain at 5 mg/kg, po via gavage measured at 1 hr post dose by LC-Ms/MS analysis; format: ADME, organism-based; conditions: read-out: Drug uptake; how it was run: as §3
[11] = Drug uptake in Wistar rat brain at 5 mg/kg, po via gavage measured at 2 hrs post dose by LC-Ms/MS analysis; format: ADME, organism-based; conditions: read-out: Drug uptake; how it was run: as §3
[12] = Drug uptake in Wistar rat brain at 5 mg/kg, po via gavage measured at 4 hrs post dose by LC-Ms/MS analysis; format: ADME, organism-based; conditions: read-out: Drug uptake; how it was run: as §3
Rattus norvegicus [13] = experiment: Natriuretic activity in Wistar rat at 3 to 30 mg/kg, po via gavage measured after 4 hrs; format: functional, organism-based
How it was run: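 Male Wistar rats (250-300 g, n = 6) dosed orally at 5 mL/kg. Vehicles: DMAC 5%/NaOH/saline, or NMP 10%/PEG-400 20%/saline pH 12.0. Rats were then kept singly in metabolic cages without food or water for 4 h. Urine volume, Na+ and K+ were measured with a biochemistry analyser.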

Rattus norvegicus [14] = experiment: Effect on serum K+ level in Wistar rat at 3 to 30 mg/kg, po via gavage; format: ADME, organism-based; conditions: in vivo
[15] = biological target: T4, Adenosine receptor A2b (Homo sapiens) (UniProt P29275); experiment: Displacement of [3H]MRS-1754 from human adenosine A2B receptor expressed in HEK293 cell membranes at 1 uM after 90 mins relative to control; how it was run: as §1
T4 sequence (whole entry): T1 sequence (P29275 whole entry)

[16] = biological target: T5, Adenosine receptor A3 (Homo sapiens) (UniProt P0DMS8); experiment: Displacement of [3H]HEMADO from human adenosine A3 receptor expressed in HEK293 cell membranes at 1 uM after 90 mins relative to control; how it was run: as §1
T5 sequence (whole entry): T2 sequence (P0DMS8 whole entry)

CYP2C9 = CYP2C9 (Homo sapiens, UniProt P11712); experiment: Inhibition of CYP2C9 (unknown origin) at 5 uM relative to control; format: ADME
[17] = Drug metabolism assessed as dehydration by metabolic soft spot analysis; format: physicochemical

T3 sequence (Q12809 whole entry): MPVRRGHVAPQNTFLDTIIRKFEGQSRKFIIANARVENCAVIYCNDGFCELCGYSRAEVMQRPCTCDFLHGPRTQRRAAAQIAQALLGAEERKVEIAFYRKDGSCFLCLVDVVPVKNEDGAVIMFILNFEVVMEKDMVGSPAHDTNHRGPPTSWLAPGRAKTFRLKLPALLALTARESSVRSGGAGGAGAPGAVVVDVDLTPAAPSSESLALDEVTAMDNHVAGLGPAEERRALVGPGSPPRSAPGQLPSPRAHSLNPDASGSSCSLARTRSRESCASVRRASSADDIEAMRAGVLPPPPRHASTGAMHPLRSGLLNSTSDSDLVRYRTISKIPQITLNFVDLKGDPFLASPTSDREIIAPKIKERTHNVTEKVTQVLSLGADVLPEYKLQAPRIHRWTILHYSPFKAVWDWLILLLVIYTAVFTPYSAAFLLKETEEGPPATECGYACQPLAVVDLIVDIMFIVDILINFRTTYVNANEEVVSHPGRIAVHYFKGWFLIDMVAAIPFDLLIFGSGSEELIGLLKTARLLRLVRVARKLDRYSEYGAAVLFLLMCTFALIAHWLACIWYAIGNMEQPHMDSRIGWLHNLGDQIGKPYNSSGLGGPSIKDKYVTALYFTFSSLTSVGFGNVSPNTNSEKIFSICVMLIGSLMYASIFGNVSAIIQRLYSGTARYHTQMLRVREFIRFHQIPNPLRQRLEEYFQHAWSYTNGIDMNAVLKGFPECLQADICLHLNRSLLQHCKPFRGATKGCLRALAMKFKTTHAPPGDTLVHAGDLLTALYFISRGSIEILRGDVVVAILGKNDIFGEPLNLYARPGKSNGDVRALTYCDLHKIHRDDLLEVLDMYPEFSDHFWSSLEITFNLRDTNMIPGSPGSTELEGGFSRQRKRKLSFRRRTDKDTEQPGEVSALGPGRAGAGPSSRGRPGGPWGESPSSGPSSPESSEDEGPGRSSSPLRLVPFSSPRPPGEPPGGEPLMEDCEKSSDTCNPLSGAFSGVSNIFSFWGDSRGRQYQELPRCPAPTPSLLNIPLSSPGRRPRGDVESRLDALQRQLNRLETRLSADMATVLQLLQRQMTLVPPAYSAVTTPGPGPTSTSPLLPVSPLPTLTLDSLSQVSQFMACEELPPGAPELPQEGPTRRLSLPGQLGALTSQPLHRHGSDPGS
Chain of CYP2C9 (P11712 whole entry): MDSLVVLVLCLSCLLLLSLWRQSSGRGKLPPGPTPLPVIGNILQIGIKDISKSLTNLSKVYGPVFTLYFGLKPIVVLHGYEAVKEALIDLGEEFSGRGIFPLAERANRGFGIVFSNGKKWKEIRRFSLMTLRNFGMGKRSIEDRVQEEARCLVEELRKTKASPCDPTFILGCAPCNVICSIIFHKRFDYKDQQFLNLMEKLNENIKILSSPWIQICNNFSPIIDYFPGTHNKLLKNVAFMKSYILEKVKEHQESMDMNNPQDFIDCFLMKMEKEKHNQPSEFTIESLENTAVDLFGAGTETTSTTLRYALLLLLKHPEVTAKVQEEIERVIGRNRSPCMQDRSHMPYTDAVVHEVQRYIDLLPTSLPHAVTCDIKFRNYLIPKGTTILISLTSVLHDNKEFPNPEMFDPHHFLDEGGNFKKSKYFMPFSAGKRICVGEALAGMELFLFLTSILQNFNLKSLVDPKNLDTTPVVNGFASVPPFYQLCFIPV
Chain of Adenosine receptor A2a (P29274 whole entry): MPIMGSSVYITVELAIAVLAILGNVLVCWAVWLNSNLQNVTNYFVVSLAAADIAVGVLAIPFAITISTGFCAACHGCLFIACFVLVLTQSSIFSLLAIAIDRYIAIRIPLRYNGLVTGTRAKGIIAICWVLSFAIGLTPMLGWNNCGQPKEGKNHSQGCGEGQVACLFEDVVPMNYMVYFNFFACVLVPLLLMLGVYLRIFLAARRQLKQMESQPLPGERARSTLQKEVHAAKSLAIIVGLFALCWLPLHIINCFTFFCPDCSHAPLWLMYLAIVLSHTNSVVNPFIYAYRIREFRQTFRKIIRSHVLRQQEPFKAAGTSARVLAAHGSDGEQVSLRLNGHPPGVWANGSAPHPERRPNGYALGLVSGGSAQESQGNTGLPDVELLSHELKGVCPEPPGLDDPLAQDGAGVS
Chain of CYP2C19 (P33261 whole entry): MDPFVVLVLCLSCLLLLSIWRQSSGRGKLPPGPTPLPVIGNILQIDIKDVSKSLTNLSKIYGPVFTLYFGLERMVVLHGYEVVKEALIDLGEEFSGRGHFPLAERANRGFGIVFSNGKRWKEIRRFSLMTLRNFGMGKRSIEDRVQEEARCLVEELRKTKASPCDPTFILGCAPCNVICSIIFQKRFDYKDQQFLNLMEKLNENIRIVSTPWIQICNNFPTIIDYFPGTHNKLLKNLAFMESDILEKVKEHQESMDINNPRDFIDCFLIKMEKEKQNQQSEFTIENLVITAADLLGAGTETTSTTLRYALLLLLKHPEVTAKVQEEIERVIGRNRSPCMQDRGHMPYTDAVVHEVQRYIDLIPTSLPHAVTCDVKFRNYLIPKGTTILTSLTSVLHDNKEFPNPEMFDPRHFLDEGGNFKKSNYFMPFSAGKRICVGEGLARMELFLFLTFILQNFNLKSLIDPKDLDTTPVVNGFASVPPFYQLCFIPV

| Ki (Adenosine receptor A2b) [µM] | inhibition (Adenosine receptor A2a) | Drug metabolism (Liver) [nmol/min/mg] | inhibition at 5 µM (CYP2C19) [%] | fraction unbound at 5 µM [3] | Cmax [4] [nM] | Tmax [5] [min] | AUC(0-t) [6] [µM·h] | concentration at 1 h [7] [nM] | concentration at 2 h [8] [nM] | concentration at 4 h [9] [nM] | concentration at 1 h [10] | concentration at 2 h [11] | concentration at 4 h [12] | inhibition at 5 µM (CYP2C9) [%] | SMILES | inhibition at 5 µM (hERG (KCNH2) [1]) [%] | inhibition at 25 µM (hERG (KCNH2) [2]) [%] | other results |
| --- | --- | --- | --- | --- | --- | --- | --- | --- | --- | --- | --- | --- | --- | --- | --- | --- | --- | --- |
| > 10 | inactive | 0.08 | 0 | 0.01 | 9710 | 97.8 | 3.19 | 1640 | 940 | 1810 | 90 nM | 50 nM | 80 nM | – | CCCn1c(Oc2ccc(F)c(F)c2)nc2nc(C3CCCC3)[nH]c2c1=O | 2 | 4 | IC50 (Adenosine receptor A2b): > 10 µM; IC50 (Adenosine receptor A3): > 10 µM; Activity (Rattus norvegicus [13]): Active; Activity (Rattus norvegicus [14]): Non-Toxic |
| – | 33% | 0.07 | 10 | – | – | – | – | – | – | – | – | – | – | 4 | CCCn1c(Oc2cccnc2C)nc2nc(C3CCCC3)[nH]c2c1=O | – | – | inhibition [15]: 49%; inhibition [16]: 35%; Drug metabolism [17]: Metabolite_Detected |
| 1.1 | – | 0.05 | – | 0.05 | 1740 | 18 | 1.6 | 670 | 540 | 40 | 10 ng/g | 10 ng/g | 10 ng/g | 7 | CCCn1c(-c2cccc(OC)c2)nc2nc(C3CCCC3)[nH]c2c1=O | 9 | 72 | – |

Reference: ChEMBL document CHEMBL3992564, “Design and synthesis of novel, potent and selective hypoxanthine analogs as adenosine A1 receptor antagonists and their biological evaluation” (Bioorg Med Chem, 2017)
